Structures can show the parent of a compound that is named as a salt.
Columns and labels:
MV4-11 = assay: Antiproliferative activity against human MV4-11 cells after 72 hrs by MTT assay; type: functional, cell-based; details: MV4-11, 72 h
Summary of the method: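 Leukemia cells cultured in RPMI 1640 at 37 °C, 5% CO2. Plated at 1 × 10⁴ cells/well 24 h ahead, then 72 h with compound at 0.001–10 µg/mL. MTT (stock 5 mg/mL) added, formazan dissolved with a DMF/SDS lysing mixture for 24 h, OD read at 570 nm. IC50 vs untreated control; triplicates, 3–5 repeats.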

HCT-116 = assay: Antiproliferative activity against human HCT116 cells after 72 hrs by SRB assay; type: functional, cell-based; details: HCT-116, 72 h
Summary of the method: (§1)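 Cells grown in RPMI 1640+OptiMEM (50:50) with 2 mM L-glutamine and 5% FBS at 37 °C, 5% CO2. Plated at 1 × 10⁴ cells/well 24 h before treatment, then exposed 72 h to 0.001–10 µg/mL compound (from 1 mg/mL stock in DMSO/medium). TCA-fixed, stained with 0.4% SRB in 1% acetic acid, dye extracted with 10 mM Tris, read at 540 nm. IC50 vs untreated control; triplicates, 3–5 experiments.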

BALB/3T3 [1] = assay: Antiproliferative activity against mouse BALB/3T3 cells after 72 hrs by SRB assay; type: cell-based; details: BALB/3T3, 72 h
Summary of the method: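 Mouse fibroblasts kept in Dulbecco's medium with 2 mM L-glutamine, 1.0 mM sodium pyruvate and 10% FBS at 37 °C, 5% CO2. Seeded at 1 × 10⁴ cells/well a day before dosing, then 72 h exposure to 0.001–10 µg/mL. SRB staining after TCA fixation, Tris extraction, OD 540 nm. IC50 relative to untreated cells; triplicate wells, 3–5 independent runs.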

A549 [2] = assay: Antiproliferative activity against human A549 cells after 72 hrs by SRB assay; type: functional, cell-based; details: A549, 72 h; summary of the method: as §1
A549 [3] = assay: Selectivity ratio of IC50 for human A549 cells to IC50 for human HCT116 cells; type: functional
BALB/3T3 [4] = assay: Selectivity ratio of IC50 for mouse BALB/3T3 cells to IC50 for human HCT116 cells
Nucleic Acid = assay: Binding affinity to salmon fish sperm DNA assessed as hypochromic effect by UV-Vis absorption spectroscopic analysis at pH 7; type: nucleic-acid assay; details: Salmonidae
Summary of the method: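 UV–vis absorption titration in pH 7.0 phosphate buffer with 2.5% DMSO at 20 °C, 1 cm quartz cuvette. Compound held at 50 µmol/L with DNA added from 0 to 1.0 µmol/L. Binding assessed from absorbance change using a 1/ΔA versus 1/[DNA] plot.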

BALB/3T3 [5] = assay: Selectivity ratio of IC50 for mouse BALB/3T3 cells to IC50 for human A549 cells

SMILES: Cn1c2nc3ccccc3c-2c(NCCc2c[nH]c3ccccc23)c2ccccc21
- IC50 (MV4-11): 0.871 µM

SMILES: Cn1c2nc3ccccc3c-2c(NCCCCN)c2cc(Cl)ccc21
- IC50 (MV4-11): 0.68 µM

SMILES: CCN(CC)CCCC(C)Nc1c2cc(Cl)ccc2nc2c1c1ccccc1n2C (configuration not stated)
- IC50 (MV4-11): 5.25 µM

SMILES: COc1ccc2c(c1)c(NCCCCN)c1c3ccccc3nc-1n2C
- IC50 (HCT-116): 0.657 µM
- IC50 (BALB/3T3 [1]): 1.62 µM
- IC50 (A549 [2]): 0.674 µM
- IC50 (MV4-11): 0.132 µM

SMILES: Cn1c2nc3ccccc3c-2c(NCCCO)c2ccccc21
- IC50 (HCT-116): 0.714 µM
- IC50 (BALB/3T3 [1]): 0.635 µM
- IC50 (A549 [2]): 0.973 µM
- IC50 (MV4-11): 0.17 µM

SMILES: Cn1c2nc3ccccc3c-2c(NCCCO)c2cc(Cl)ccc21
- IC50 (MV4-11): 0.53 µM

SMILES: Cn1c2ccccc2c2c(NCCCO)c3cc(Cl)ccc3nc21
- IC50 (MV4-11): 6.21 µM

SMILES: CN1CCCN(c2c3c4ccccc4nc-3n(C)c3ccc(Cl)cc23)CC1
- IC50 (HCT-116): 1.75 µM
- Ratio IC50 (A549 [3]): 4
- IC50 (BALB/3T3 [1]): 6.41 µM
- Ratio IC50 (BALB/3T3 [4]): 4
- IC50 (A549 [2]): 7.39 µM
- IC50 (MV4-11): 0.106 µM

SMILES: Cn1c2ccccc2c2c(NCCN)c3cc(Cl)ccc3nc21
- IC50 (HCT-116): 6.99 µM
- IC50 (BALB/3T3 [1]): 10.4 µM
- IC50 (A549 [2]): 8.28 µM
- IC50 (MV4-11): 0.456 µM

SMILES: Cn1c2nc3ccccc3c-2c(N2CCOCC2)c2ccccc21
- IC50 (HCT-116): 1.79 µM
- IC50 (BALB/3T3 [1]): 1.61 µM
- IC50 (A549 [2]): 1.51 µM
- IC50 (MV4-11): 0.164 µM

SMILES: Cn1c2ccccc2c2c(N3CCOCC3)c3cc(Cl)ccc3nc21
- IC50 (MV4-11): > 25 µM

SMILES: CCN(CC)CCCC(C)Nc1c2c3ccccc3nc-2n(C)c2ccccc12 (configuration not stated)
- IC50 (MV4-11): 0.721 µM

SMILES: Cn1c2ccccc2c2c(NCCc3c[nH]c4ccccc34)c3cc(Cl)ccc3nc21
- IC50 (MV4-11): 18.8 µM

SMILES: COc1ccc2c(c1)c(Cl)c1c3ccccc3nc-1n2C
- IC50 (MV4-11): 1.21 µM

SMILES: Cn1c2ccccc2c2c(NCCCN)c3cc(Cl)ccc3nc21
- K (Nucleic Acid): 3.28 ×10⁵ L/mol
- IC50 (HCT-116): 4.49 µM
- IC50 (BALB/3T3 [1]): 9.8 µM
- IC50 (A549 [2]): 7.38 µM
- IC50 (MV4-11): 0.8 µM

SMILES: Cn1c2ccccc2c2c(NCCCCN)c3cc(Cl)ccc3nc21
- IC50 (HCT-116): 5.5 µM
- IC50 (BALB/3T3 [1]): 9.01 µM
- IC50 (A549 [2]): 6.09 µM
- IC50 (MV4-11): 0.669 µM

SMILES: Cn1c2nc3ccccc3c-2c(Cl)c2cc(Br)ccc21
- IC50 (MV4-11): 0.81 µM

SMILES: Cn1c2nc3ccccc3c-2c(NCCCN)c2cc(Cl)ccc21
- IC50 (HCT-116): 0.195 µM
- Ratio IC50 (A549 [3]): 4
- IC50 (BALB/3T3 [1]): 0.401 µM
- Ratio IC50 (BALB/3T3 [4]): 4
- IC50 (A549 [2]): 0.761 µM
- IC50 (MV4-11): 0.068 µM

SMILES: Cn1c2nc3ccccc3c-2c(NCCCCN)c2cc(Br)ccc21
- IC50 (HCT-116): 0.209 µM
- Ratio IC50 (BALB/3T3 [5]): 3
- IC50 (BALB/3T3 [1]): 0.742 µM
- Ratio IC50 (BALB/3T3 [4]): 3
- IC50 (A549 [2]): 0.579 µM
- IC50 (MV4-11): 0.091 µM

SMILES: CN1CCCN(c2c3cc(Cl)ccc3nc3c2c2ccccc2n3C)CC1
- IC50 (HCT-116): 8 µM
- IC50 (BALB/3T3 [1]): > 25 µM
- IC50 (A549 [2]): 11.2 µM
- IC50 (MV4-11): 0.773 µM

SMILES: CN(C)CCNc1c2cc(Cl)ccc2nc2c1c1ccccc1n2C
- IC50 (MV4-11): 2.83 µM

SMILES: COc1cccc2c1C(=O)c1c(O)c3c(c(O)c1C2=O)C[C@@](O)(C(=O)CO)C[C@@H]3O[C@H]1C[C@H](N)[C@H](O)[C@H](C)O1 [DOXORUBICIN HYDROCHLORIDE]
- IC50 (HCT-116): 0.39 µM
- IC50 (BALB/3T3 [1]): 1.08 µM
- IC50 (A549 [2]): 0.329 µM
- IC50 (MV4-11): 0.006 µM

SMILES: COc1ccc2c(c1)c(NCCCO)c1c3ccccc3nc-1n2C
- IC50 (HCT-116): 0.278 µM
- Ratio IC50 (A549 [3]): 4
- IC50 (BALB/3T3 [1]): 0.807 µM
- Ratio IC50 (BALB/3T3 [4]): 4
- IC50 (A549 [2]): 1.01 µM
- IC50 (MV4-11): 0.135 µM

SMILES: Cn1c2nc3ccccc3c-2c(NCCCO)c2cc(Br)ccc21
- IC50 (HCT-116): 0.989 µM
- IC50 (BALB/3T3 [1]): 1.2 µM
- IC50 (A549 [2]): 1.59 µM
- IC50 (MV4-11): 0.703 µM

SMILES: Cn1c2nc3ccccc3c-2c(Cl)c2ccccc21 [11-CHLORONEOCRYPTOLEPINE]
- IC50 (MV4-11): 1.31 µM

SMILES: COc1ccc2c(c1)c(NCCCN)c1c3ccccc3nc-1n2C
- IC50 (HCT-116): 0.155 µM
- Ratio IC50 (BALB/3T3 [5]): 3
- IC50 (BALB/3T3 [1]): 0.978 µM
- Ratio IC50 (BALB/3T3 [4]): 3
- IC50 (A549 [2]): 0.407 µM
- IC50 (MV4-11): 0.102 µM

SMILES: CN(C)CCCNCc1c2c3ccccc3nc-2n(C)c2ccc(Cl)cc12
- IC50 (MV4-11): 3.46 µM

SMILES: Cn1c2nc3ccccc3c-2c(NCCCN)c2cc(Br)ccc21
- K (Nucleic Acid): 2.93 ×10⁵ L/mol
- IC50 (HCT-116): 0.274 µM
- Ratio IC50 (BALB/3T3 [5]): 3
- IC50 (BALB/3T3 [1]): 0.869 µM
- Ratio IC50 (BALB/3T3 [4]): 3
- IC50 (A549 [2]): 0.543 µM
- IC50 (MV4-11): 0.012 µM

SMILES: Cn1c2nc3ccccc3c-2c(NCCCCN)c2ccccc21
- IC50 (HCT-116): 0.669 µM
- IC50 (BALB/3T3 [1]): 0.936 µM
- IC50 (A549 [2]): 0.911 µM
- IC50 (MV4-11): 0.1 µM

SMILES: CN1CCCN(Cc2c3c4ccccc4nc-3n(C)c3ccc(Cl)cc23)CC1
- IC50 (MV4-11): 3.44 µM

SMILES: CCN(CC)CCCC(C)Nc1c2c3ccccc3nc-2n(C)c2ccc(Br)cc12 (configuration not stated)
- IC50 (MV4-11): 0.578 µM

SMILES: CN1CCCN(c2c3c4ccccc4nc-3n(C)c3ccccc23)CC1
- IC50 (MV4-11): 7.17 µM

SMILES: CN1CCCN(c2c3c4ccccc4nc-3n(C)c3ccc(Br)cc23)CC1
- IC50 (HCT-116): 1.16 µM
- IC50 (BALB/3T3 [1]): 7.6 µM
- IC50 (A549 [2]): 4.54 µM
- IC50 (MV4-11): 0.737 µM

SMILES: Cn1c2nc3ccccc3c-2c(NCCCN)c2ccccc21
- IC50 (HCT-116): 0.302 µM
- Ratio IC50 (BALB/3T3 [5]): 3
- IC50 (BALB/3T3 [1]): 0.884 µM
- Ratio IC50 (BALB/3T3 [4]): 3
- IC50 (A549 [2]): 0.205 µM
- IC50 (MV4-11): 0.066 µM

SMILES: CCN(CC)CCCC(C)Nc1c2c3ccccc3nc-2n(C)c2ccc(Cl)cc12 (configuration not stated)
- IC50 (MV4-11): 0.78 µM

SMILES: Cn1c2nc3ccccc3c-2c(NCCCCN)c2cc(F)ccc21
- IC50 (HCT-116): 0.178 µM
- Ratio IC50 (A549 [3]): 4
- IC50 (BALB/3T3 [1]): 0.853 µM
- Ratio IC50 (BALB/3T3 [4]): 4
- IC50 (A549 [2]): 0.785 µM
- IC50 (MV4-11): 0.095 µM

SMILES: Cn1c2nc3ccccc3c-2c(NCCc2c[nH]c3ccccc23)c2cc(Cl)ccc21
- IC50 (MV4-11): 0.447 µM

Source: ChEMBL document CHEMBL2057078, “Synthesis and in vitro antiproliferative activity of new 11-aminoalkylamino-substituted 5H- and 6H-indolo[2,3-b]quinolines; structure-activity relationships of neocryptolepines and 6-methyl congeners” (Bioorg Med Chem, 2012)
